In ChEMBL document CHEMBL2062459, “Type 1 Phototherapeutic Agents. 2. Cancer Cell Viability and ESR Studies of Tricyclic Diarylamines” (ACS Med Chem Lett, 2012):

Tested on: U-937
Experiment: Cytotoxicity in UV-irradiated human U937 cells exposed to photosensitizer for 2 hrs before irradiation for 20 mins by WST-1 assay
Assay type: functional, cell-based
Settings: U-937, light or radiation study
Summary of the method: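 Compounds were made up as 8 mM DMSO stocks and diluted into culture medium so that final DMSO on cells stayed below 0.5%. Cells were tested across a concentration range both in the dark and with light exposure. Values are the average of at least three independent runs.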

c1ccc2c(c1)Cc1ccccc1N2 [ACRIDAN]
IC50: 680 nM

c1ccc(C2c3ccccc3Nc3ccccc32)cc1
IC50: 170 nM

C1=Cc2ccccc2Nc2ccccc21 [IMINOSTILBENE]
IC50: 2580 nM

c1ccc2c(c1)Nc1ccccc1O2 [PHENOXAZINE]
IC50: 14500 nM

c1ccc2c(c1)Nc1ccccc1S2 [PHENOTHIAZINE]
IC50: 1390 nM

c1ccc2c(c1)[nH]c1ccccc12 [CARBAZOLE]
IC50: 5560 nM
